Assay results reported in ChEMBL document CHEMBL1781920, “Synthesis and antimicrobial activity of some new 4-hetarylpyrazole and furo[2,3-c]pyrazole derivatives” (2011).
Converted amounts (≈) assume the structure as drawn.

System: Botrytis fabae
Experiment: Antifungal activity against Botrytis fabae ATCC 14862 at 1 mg/ml after 48 hrs by agar-diffusion method
Type: functional
Conditions: ATCC 14862, 48 h, read-out: IZ
How it was run: (§1)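 Fungi were seeded at 10⁴ CFU/mL onto nutrient agar plates. Filter-paper disks carried compound dissolved in DMF at 1 mg/mL, two disks per plate, in triplicate, with a DMF-only control. After 48 h incubation at 37 °C, the average diameter of the growth-inhibition zone was read in mm.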

| SMILES | zone of inhibition at 1000 µg/mL [mm] |
| --- | --- |
| Cc1[nH]n(-c2ccccc2)c(=O)c1C1=Nc2ccccc2NC1 | 20 |
| CC(=O)c1cc(-c2c(C)[nH]n(-c3ccccc3)c2=O)oc1C | 26 |
| Cc1[nH]n(-c2ccccc2)c(=O)c1C1=Nc2ccccc2OC1 | 15 |
| Cc1[nH]n(-c2ccccc2)c(=O)c1C1=Nc2ccccc2SC1 | 19 |

System: Botrytis fabae
Experiment: Antifungal activity against Botrytis fabae ATCC 14862 after 48 hrs by serial dilution method
Type: functional
Conditions: ATCC 14862, 48 h
How it was run: (§2)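 MICs were measured by microdilution in Sabouraud liquid medium, for compounds with disk zones >14 mm. DMF stocks were serially diluted twofold across 500–3.125. Sealed plates were incubated at 37 °C for 48 h in a humid chamber. The lowest concentration with no visible turbidity was recorded as the MIC.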

| MIC [µg/mL] | SMILES |
| --- | --- |
| 50 (≈ 164 µM) | Cc1[nH]n(-c2ccccc2)c(=O)c1C1=Nc2ccccc2NC1 |
| 25 (≈ 84.4 µM) | CC(=O)c1cc(-c2c(C)[nH]n(-c3ccccc3)c2=O)oc1C |
| 100 (≈ 328 µM) | Cc1[nH]n(-c2ccccc2)c(=O)c1C1=Nc2ccccc2OC1 |
| 50 (≈ 156 µM) | Cc1[nH]n(-c2ccccc2)c(=O)c1C1=Nc2ccccc2SC1 |

System: Bacillus subtilis
Experiment: Antibacterial activity against Bacillus subtilis ATCC 6633 at 1 mg/ml after 24 hrs by agar-diffusion method
Type: functional
Conditions: ATCC 6633, 24 h, read-out: IZ
How it was run: (§3)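 Agar disk diffusion on nutrient agar seeded with about 10⁶ CFU/mL of the test bacterium. Filter-paper disks were impregnated with compound in DMF at 1 mg/mL, two disks per plate, in triplicate. DMF alone served as control. Plates were incubated at 37 °C for 24 h, and the mean inhibition-zone diameter was recorded in mm.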

| SMILES | zone of inhibition at 1000 µg/mL [mm] |
| --- | --- |
| Cc1[nH]n(-c2ccccc2)c(=O)c1C1=Nc2ccccc2NC1 | 19 |
| CC(=O)c1cc(-c2c(C)[nH]n(-c3ccccc3)c2=O)oc1C | 42 |
| Cc1[nH]n(-c2ccccc2)c(=O)c1C1=Nc2ccccc2OC1 | 20 |
| Cc1[nH]n(-c2ccccc2)c(=O)c1C1=Nc2ccccc2SC1 | 15 |

System: Bacillus subtilis
Experiment: Antibacterial activity against Bacillus subtilis ATCC 6633 after 24 hrs by serial dilution method
Type: functional
Conditions: ATCC 6633, 24 h
How it was run: (§4)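 Broth microdilution in Mueller–Hinton broth, run only for compounds giving zones >14 mm in the disk test. DMF stocks were diluted twofold from 500 to 3.125, and about 10⁶ CFU/mL bacteria were added per well. Sealed plates were kept at 37 °C for 24 h in a humid chamber. MIC was taken as the lowest concentration without visible turbidity.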

| MIC [µg/mL] | SMILES |
| --- | --- |
| 50 (≈ 164 µM) | Cc1[nH]n(-c2ccccc2)c(=O)c1C1=Nc2ccccc2NC1 |
| 3.12 (≈ 10.5 µM) | CC(=O)c1cc(-c2c(C)[nH]n(-c3ccccc3)c2=O)oc1C |
| 50 (≈ 164 µM) | Cc1[nH]n(-c2ccccc2)c(=O)c1C1=Nc2ccccc2OC1 |
| 100 (≈ 311 µM) | Cc1[nH]n(-c2ccccc2)c(=O)c1C1=Nc2ccccc2SC1 |

System: Bacillus thuringiensis
Experiment: Antibacterial activity against Bacillus thuringiensis ATCC 6051 after 24 hrs by serial dilution method
Type: functional
Conditions: ATCC 6051, 24 h
How it was run: as §4

| MIC [µg/mL] | SMILES |
| --- | --- |
| 100 (≈ 329 µM) | Cc1[nH]n(-c2ccccc2)c(=O)c1C1=Nc2ccccc2NC1 |
| 6.25 (≈ 21.1 µM) | CC(=O)c1cc(-c2c(C)[nH]n(-c3ccccc3)c2=O)oc1C |
| 50 (≈ 164 µM) | Cc1[nH]n(-c2ccccc2)c(=O)c1C1=Nc2ccccc2OC1 |
| 100 (≈ 311 µM) | Cc1[nH]n(-c2ccccc2)c(=O)c1C1=Nc2ccccc2SC1 |

System: Escherichia coli
Experiment: Antibacterial activity against Escherichia coli ATCC 14169 at 1 mg/ml after 24 hrs by agar-diffusion method
Type: functional
Conditions: ATCC 14169, 24 h, read-out: IZ
How it was run: as §3

| SMILES | zone of inhibition at 1000 µg/mL [mm] |
| --- | --- |
| Cc1[nH]n(-c2ccccc2)c(=O)c1C1=Nc2ccccc2NC1 | 15 |
| CC(=O)c1cc(-c2c(C)[nH]n(-c3ccccc3)c2=O)oc1C | 15 |
| Cc1[nH]n(-c2ccccc2)c(=O)c1C1=Nc2ccccc2OC1 | 19 |
| Cc1[nH]n(-c2ccccc2)c(=O)c1C1=Nc2ccccc2SC1 | 15 |

System: Pseudomonas aeruginosa
Experiment: Antibacterial activity against Pseudomonas aeruginosa ATCC 27853 at 1 mg/ml after 24 hrs by agar-diffusion method
Type: functional
Conditions: ATCC 27853, 24 h, read-out: IZ
How it was run: as §3

| SMILES | zone of inhibition at 1000 µg/mL [mm] |
| --- | --- |
| Cc1[nH]n(-c2ccccc2)c(=O)c1C1=Nc2ccccc2NC1 | 19 |
| CC(=O)c1cc(-c2c(C)[nH]n(-c3ccccc3)c2=O)oc1C | 18 |
| Cc1[nH]n(-c2ccccc2)c(=O)c1C1=Nc2ccccc2OC1 | 15 |
| Cc1[nH]n(-c2ccccc2)c(=O)c1C1=Nc2ccccc2SC1 | 16 |

System: Escherichia coli
Experiment: Antibacterial activity against Escherichia coli ATCC 14169 after 24 hrs by serial dilution method
Type: functional
Conditions: ATCC 14169, 24 h
How it was run: as §4

| MIC [µg/mL] | SMILES |
| --- | --- |
| 100 (≈ 329 µM) | Cc1[nH]n(-c2ccccc2)c(=O)c1C1=Nc2ccccc2NC1 |
| 100 (≈ 337 µM) | CC(=O)c1cc(-c2c(C)[nH]n(-c3ccccc3)c2=O)oc1C |
| 50 (≈ 164 µM) | Cc1[nH]n(-c2ccccc2)c(=O)c1C1=Nc2ccccc2OC1 |
| 100 (≈ 311 µM) | Cc1[nH]n(-c2ccccc2)c(=O)c1C1=Nc2ccccc2SC1 |

System: Fusarium oxysporum
Experiment: Antifungal activity against Fusarium oxysporum ATCC 16417 after 48 hrs by serial dilution method
Type: functional
Conditions: ATCC 16417, 48 h
How it was run: as §2

| MIC [µg/mL] | SMILES |
| --- | --- |
| 100 (≈ 329 µM) | Cc1[nH]n(-c2ccccc2)c(=O)c1C1=Nc2ccccc2NC1 |
| 50 (≈ 169 µM) | CC(=O)c1cc(-c2c(C)[nH]n(-c3ccccc3)c2=O)oc1C |
| 100 (≈ 328 µM) | Cc1[nH]n(-c2ccccc2)c(=O)c1C1=Nc2ccccc2OC1 |
| 100 (≈ 311 µM) | Cc1[nH]n(-c2ccccc2)c(=O)c1C1=Nc2ccccc2SC1 |

System: Fusarium oxysporum
Experiment: Antifungal activity against Fusarium oxysporum ATCC 16417 at 1 mg/ml after 48 hrs by agar-diffusion method
Type: functional
Conditions: ATCC 16417, 48 h, read-out: IZ
How it was run: as §1

| SMILES | zone of inhibition at 1000 µg/mL [mm] |
| --- | --- |
| Cc1[nH]n(-c2ccccc2)c(=O)c1C1=Nc2ccccc2NC1 | 15 |
| CC(=O)c1cc(-c2c(C)[nH]n(-c3ccccc3)c2=O)oc1C | 20 |
| Cc1[nH]n(-c2ccccc2)c(=O)c1C1=Nc2ccccc2OC1 | 15 |
| Cc1[nH]n(-c2ccccc2)c(=O)c1C1=Nc2ccccc2SC1 | 15 |

System: Bacillus thuringiensis
Experiment: Antibacterial activity against Bacillus thuringiensis ATCC 6051 at 1 mg/ml after 24 hrs by agar-diffusion method
Type: functional
Conditions: ATCC 6051, 24 h, read-out: IZ
How it was run: as §3

| SMILES | zone of inhibition at 1000 µg/mL [mm] |
| --- | --- |
| Cc1[nH]n(-c2ccccc2)c(=O)c1C1=Nc2ccccc2NC1 | 15 |
| CC(=O)c1cc(-c2c(C)[nH]n(-c3ccccc3)c2=O)oc1C | 37 |
| Cc1[nH]n(-c2ccccc2)c(=O)c1C1=Nc2ccccc2OC1 | 19 |
| Cc1[nH]n(-c2ccccc2)c(=O)c1C1=Nc2ccccc2SC1 | 15 |

System: Pseudomonas aeruginosa
Experiment: Antibacterial activity against Pseudomonas aeruginosa ATCC 27853 after 24 hrs by serial dilution method
Type: functional
Conditions: ATCC 27853, 24 h
How it was run: as §4

| MIC [µg/mL] | SMILES |
| --- | --- |
| 50 (≈ 164 µM) | Cc1[nH]n(-c2ccccc2)c(=O)c1C1=Nc2ccccc2NC1 |
| 50 (≈ 169 µM) | CC(=O)c1cc(-c2c(C)[nH]n(-c3ccccc3)c2=O)oc1C |
| 100 (≈ 328 µM) | Cc1[nH]n(-c2ccccc2)c(=O)c1C1=Nc2ccccc2OC1 |
| 100 (≈ 311 µM) | Cc1[nH]n(-c2ccccc2)c(=O)c1C1=Nc2ccccc2SC1 |
